The term inhibition denotes how much of the control response was suppressed.

Calls of active or inactive are those of the source. The rule behind the calls is not given here.

In data set [1] the test system is VSMC. Put plainly: Antimigratory activity against PDGF-BB-stimulated rat VSMC preincubated for 2 hrs followed by PDGF-BB addition measured after 48 hrs by scratch wound-healing assay. The data set is classed as functional, cell-based. The method, boiled down:
(§1)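 Rat aortic VSMCs (enzymatic dispersion; DMEM, 10% FBS) grown in 12-well plates to >90% confluence, serum-starved 24 h, scratched with two lines and imaged at 0 h. Pretreated 2 h with compound (paclitaxel 1 μM as reference), then 25 ng/mL PDGF-BB for 48 h. Fixed in 100% MeOH, stained with 0.5% crystal violet, migration area quantified from images. Means ± SEM of triplicate experiments.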

The nature of data set [2]: Antimigratory activity against PDGF-BB-stimulated rat VSMC at 10 uM preincubated for 2 hrs followed by PDGF-BB addition measured after 48 hrs by scratch wound-healing assay. It counts as functional. Summed up: as §1
Data set [3] can be described thus: (§2) Antimigratory activity against PDGF-BB-stimulated rat VSMC at 30 uM preincubated for 2 hrs followed by PDGF-BB addition measured after 48 hrs by scratch wound-healing assay. The data set is classed as functional. Summed up:
as §1

A short description of data set [4]: Cytotoxicity against rat VSMC assessed as decrease in cell viability at 10 to 30 uM after 48 hrs by MTT assay. It counts as cell-based. Summed up:
(§3)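 Rat aortic VSMCs seeded at 3.5 × 10^4 cells/mL in DMEM/10% FBS and grown to 70% confluence, then serum-free for 24 h. Exposed to compound for 48 h without PDGF (digitonin 100 μg/mL reference). Viability by MTT: 5 mg/mL for 4 h, DMSO, absorbance at 565 nm. Means ± SEM.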
A general note: Formazan colour is commonly taken as a measure of viable cells.

Data set [5] concerns VSMC. Put plainly: Antimigratory activity against PDGF-BB-stimulated rat VSMC preincubated for 2 hrs followed by PDGF-BB addition measured after 48 hrs by photograph-based scratch wound-healing assay. It counts as functional, cell-based. The method, boiled down: as §1
Data set [6] has as its system VSMC. Description: Antiproliferative activity against PDGF-BB-stimulated rat VSMC at 10 to 30 uM preincubated for 24 hrs followed by PDGF-BB addition measured after 24 hrs by MTT assay. The data set is classed as functional, cell-based. Summed up: (§4)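 Rat aortic VSMCs seeded at 3.5 × 10^4 cells/mL and grown in DMEM/10% FBS at 37 °C to 70% confluence. Serum-starved 24 h, given compound for 24 h (paclitaxel 1 μM reference), then stimulated with 25 ng/mL PDGF-BB for 24 h. MTT 5 mg/mL in serum-free DMEM for 4 h, DMSO solubilisation, absorbance read at 565 nm. Means ± SEM of triplicates.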

The nature of data set [7]: Antiproliferative activity against PDGF-BB-stimulated rat VSMC at 5 uM preincubated for 24 hrs followed by PDGF-BB addition measured after 24 hrs by MTT assay relative to control. The data set is classed as functional. The method, boiled down: as §4
A short description of data set [8]: Cytotoxicity against rat VSMC assessed as decrease in cell viability at 5 uM after 48 hrs by MTT assay. The data set is classed as cell-based. The method, boiled down: as §3
Data set [9] has as its system VSMC. Put plainly: Antimigratory activity against PDGF-BB-stimulated rat VSMC at 10 to 30 uM preincubated for 2 hrs followed by PDGF-BB addition measured after 48 hrs by scratch wound-healing assay. The data set is classed as functional, cell-based. Summed up: as §1
A short description of data set [10]: Cytotoxicity against rat VSMC assessed as decrease in cell viability at 30 uM after 48 hrs by MTT assay. It counts as cell-based. The method, boiled down:
as §3

The subject of data set [11] is VSMC. Description: Antiproliferative activity against PDGF-BB-stimulated rat VSMC at 30 uM preincubated for 24 hrs followed by PDGF-BB addition measured after 24 hrs by MTT assay. It counts as functional, cell-based. Summed up: as §4
The subject of data set [12] is VSMC. The data set is described as §2. The data set is classed as functional. Summed up:
as §1

For `CC(=O)O[C@H]1CC[C@]2(C)C3=CC[C@]4(C)[C@H]5[C@H](O)C[C@@H](C(C)C)[C@]5(CO)CC[C@@]4(C)[C@@H]3[C@@H](O)C[C@H]2C1(C)C`, the Activity entry is “Dose-dependent effect” in the data set with VSMC [1]; 38.5% in data set [2]; 57.6% in data set [3]; “Non-Toxic” in data set [4]; “Dose-dependent effect” in the data set with VSMC [5].
Take `CC(=O)O[C@@H]1C[C@@H](C(C)C)[C@]2(C)CC[C@@]3(C)[C@H]4C(=CC[C@]3(C)[C@@H]12)[C@@]1(C)C=CC(=O)C(C)(C)[C@@H]1C[C@@H]4O`: the inhibition result with VSMC [6] was “Active”. The inhibition at 5 µM in data set [7] amounted to 41.1%. Besides, the Activity result is “Non-Toxic” in data set [8] and “Toxic” in data set [4].
With `CC(=O)O[C@@H]1C[C@@H](C(C)C)[C@]2(C)CC[C@@]3(C)[C@H]4C(=CC[C@]3(C)[C@@H]12)[C@@]1(C)CC[C@H](O)C(C)(C)[C@@H]1C[C@@H]4O`, the inhibition entry with VSMC [6] is “Active”. The outcome in the data set on VSMC [9] was Active. Also, in data set [4], the Activity entry is “Toxic”.
As for `CC(C)[C@@H]1C[C@@H]2OC[C@]13CC[C@@]1(C)[C@H]4C(=CC[C@]1(C)[C@@H]23)[C@@]1(C)CC[C@H](O)C(C)(C)[C@@H]1C[C@@H]4O`, in the data set on VSMC [6], the inhibition result was “Active”. Further, at 5 µM the inhibition in [7] was 62.6%. The Activity entry in [8] is listed as “Non-Toxic”; in data set [4] it was “Toxic”. Also, the outcome with VSMC [9] was Active.
Consider `CC(=O)OC[C@@]12CC[C@@]3(C)[C@H]4C(=CC[C@]3(C)[C@H]1[C@H](O)C[C@H]2C(C)C)[C@@]1(C)CC[C@H](OC(C)=O)C(C)(C)[C@@H]1C[C@@H]4O`, for which the Activity result in data set [10] is given as “Toxic”. Besides, the inhibition entry in the data set on VSMC [11] was “Active”. In addition, the outcome in the data set on VSMC [12] was Active.

These data come from ChEMBL document CHEMBL4000162, “Arborinane Triterpenoids from Rubia philippinensis Inhibit Proliferation and Migration of Vascular Smooth Muscle Cells Induced by the Platelet-Derived Growth Factor” (J Nat Prod, 2016).
